Screens: PubChem BioAssay, several laboratories
UCH37 DUB inh: inhibitors of human UCH37 deubiquitinase, primary screen, biochemical, Ub-AMC cleavage, fluorescence; Ubiquitin carboxyl-terminal hydrolase isozyme L5 (Homo sapiens), Q9Y5K5; purified proteasome/UCH37; inhibition, % (no concentration beside the values); 330,000 compounds, 0.33% hits; AID 588478, 2011;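 active means mean inhibition over replicate wells above about 20%, limit read from the data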
Target sequence (Q9Y5K5 whole entry, looked up): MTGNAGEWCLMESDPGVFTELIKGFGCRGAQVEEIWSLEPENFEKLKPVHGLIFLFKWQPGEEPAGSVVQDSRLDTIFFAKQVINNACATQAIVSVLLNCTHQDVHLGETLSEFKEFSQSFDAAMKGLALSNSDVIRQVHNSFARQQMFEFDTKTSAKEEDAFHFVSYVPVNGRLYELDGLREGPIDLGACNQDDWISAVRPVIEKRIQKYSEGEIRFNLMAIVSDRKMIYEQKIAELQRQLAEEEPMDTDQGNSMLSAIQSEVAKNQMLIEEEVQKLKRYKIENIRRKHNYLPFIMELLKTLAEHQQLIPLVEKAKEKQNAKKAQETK
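Material: Human UCH37 enzyme supplied as purified proteasome complex | Schedule: 30 min compound-proteasome preincubation then 25 min substrate reaction, room temperature | Detection: AMC fluorescence from Ub-AMC cleavage, excitation 355 nm, emission 460 nm | Benchmarks: Wells without proteasome as full block, compound-free enzyme plus substrate as uninhibited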
aDG glyco up: activators of alpha-DG glycosylation, primary screen, uHTS, Pro5-aDG cells, AlphaScreen; alpha-DG glycosylation AlphaScreen (IIH6); 0% Pro5, 100% B10-LARGE cell signal; 360,000 compounds, 0.22% hits; activation, % at 10 µM;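 active means activation of at least 8% versus controls, or a plate z-score of at least 8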;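 further: Pro5 are CHO cells carrying HIG-tagged alpha-DG that lacks glycosylation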
N-glyco inh: increase of ERlucT glycosylation luciferase signal, primary screen, N-linked glycosylation inhibitor project, D54 ERlucT cells, luminescence, set 2 | D54 ERlucT glycosylation luciferase reporter, 24 h; percent of 100 nM tunicamycin response | reporter increase, % at 12.5 µM | 360,000 compounds, 0.23% hits;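 active means mean luciferase reporter signal, scaled so untreated is 0 and the glycosylation-blocking control 100, at or above a set limit in every replicate; inconclusive means mean reaches the limit but not every replicate does; inactive means mean below the limit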;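 further: luciferase carries N-glycosylation sites so blocking glycosylation raises the light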
bovine MsrA act: bovine MsrA enzyme activators, primary screen, biochemical, absorbance, HTS; Methionine sulfoxide reductase A (Bos taurus); 360,000 compounds, 0.3% hits; activation, % at 10.6 µM; purified bovine MsrA, absorbance read-out; AID 602163, 2012; in the data active means activation above about 7.5%
MsrA inhibitor: bovine MsrA enzyme inhibitors, primary screen, biochemical, absorbance, HTS; purified bovine MsrA, absorbance read-out; Methionine sulfoxide reductase A (Bos taurus); inhibition, % at 15.5 µM; 360,000 compounds, 0.75% hits
Vif imaging: HIV Vif self-association inhibitors, primary screen, imaging, HEK293T, single point. HEK293T cells, Vif self-association by quenched fluorescence, 24 h. inhibition, % at 7.49 µM. 340,000 compounds, 0.35% hits. AID 602346, 2012; in the data active means inhibition above about 50%, passing the limit was not always enough; inconclusive means no clear call, values can overlap the other calls; inactive means below about 31%
MsrA inh confirm: bovine MsrA inhibitors, retest, confirmation, biochemical, absorbance, HTS. shares compounds with MsrA inhibitor. purified bovine MsrA, absorbance read-out. inhibition, % at 15.5 µM. 2,300 compounds, 41% hits;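 further: coupled to thioredoxin reductase with NADPH and selenocystamine and DMSO as substrate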
A number is an active result. The list is not random: actives were taken first. Their share in the collection is about 1.9%. Unless noted, no stated cut-off is given here; in the data, active means inhibition above about 4.5%; inactive means the rest.

What do the screens show for `CC1(C)Cc2c(cnn2-c2ccc(F)cc2)C(NC(=O)c2ccc(=O)oc2)C1` (configuration not stated)?
UCH37 DUB inh: inactive; aDG glyco up: inactive; N-glyco inh: inactive; bovine MsrA act: inactive; MsrA inhibitor: 6.4; Vif imaging: inactive; MsrA inh confirm: 5.5

How did CC1C(=O)NN=C1C(=O)N/N=C\C(Br)=C\c1ccccc1 (configuration not stated) do in these assays?
aDG glyco up: inactive; N-glyco inh: inactive; bovine MsrA act: inactive; MsrA inhibitor: 5.7; Vif imaging: inactive; MsrA inh confirm: inactive

How did Cc1ccsc1/C=N/NC(=O)c1ccc(Cn2cc(Br)cn2)o1 do in these assays?
aDG glyco up: inactive; N-glyco inh: inactive; bovine MsrA act: inactive; MsrA inhibitor: 4.7; Vif imaging: inactive; MsrA inh confirm: inactive

How did OC1CCN(C(=S)NCCc2ccccc2)CC1 do in these assays?
UCH37 DUB inh: inactive; aDG glyco up: inactive; N-glyco inh: inactive; bovine MsrA act: inactive; MsrA inhibitor: inactive; Vif imaging: inactive

Results for CC(=O)Nc1cc(OC(C)=O)c2nonc2c1OC(C)=O ?
UCH37 DUB inh: inactive; aDG glyco up: inactive; N-glyco inh: inactive; bovine MsrA act: inactive; MsrA inhibitor: 28; Vif imaging: inactive; MsrA inh confirm: inactive

Results for C#CCN1C(=O)C(O)(CC(=O)/C=C/C=C/c2ccccc2)c2ccccc21 (configuration not stated) ?
UCH37 DUB inh: inactive; aDG glyco up: inactive; N-glyco inh: inactive; bovine MsrA act: inactive; MsrA inhibitor: inactive; Vif imaging: inactive

How did Brc1ccc(N/N=C(/N=Nc2nn[nH]n2)c2ccccc2)cc1 do in these assays?
aDG glyco up: inactive; N-glyco inh: inactive; bovine MsrA act: inactive; MsrA inhibitor: inactive

Results for O=C(O)c1cccc(-c2ccc(/C=N/NC(=O)c3cccnc3)o2)c1 ?
aDG glyco up: inactive; N-glyco inh: inactive; bovine MsrA act: inactive; MsrA inhibitor: 5.9; Vif imaging: inactive; MsrA inh confirm: 6.7

How did NC(=O)CN1C(=O)C(O)(CC(=O)/C=C\C=C\c2ccccc2)c2ccccc21 (configuration not stated) do in these assays?
aDG glyco up: inactive; N-glyco inh: inactive; bovine MsrA act: inactive; MsrA inhibitor: 5.4; Vif imaging: inactive; MsrA inh confirm: 5.0

How did CC1(C)Cc2ccccc2C(C(=NO)C(N)=O)=N1 do in these assays?
UCH37 DUB inh: inactive

How did COC(=O)c1ccc(COc2ccccc2/C=C(\C#N)C(=O)Nc2ccccc2C)cc1 do in these assays?
UCH37 DUB inh: inactive; aDG glyco up: inactive; N-glyco inh: inactive; bovine MsrA act: inactive; MsrA inhibitor: inactive; Vif imaging: inactive

What do the screens show for `COc1ccc(N/C=C2\CCOC2=O)cc1`?
UCH37 DUB inh: inactive; aDG glyco up: inactive; N-glyco inh: inactive; bovine MsrA act: inactive; MsrA inhibitor: 5.4; Vif imaging: inactive; MsrA inh confirm: inactive

What do the screens show for `CCn1nc(C)c(C=NNC(=O)Cn2nnc(N)n2)c1C`?
UCH37 DUB inh: inactive

How did CC(=O)c1ccc(N2CCN(C(=O)CCCc3nc4ccccc4s3)CC2)cc1 do in these assays?
UCH37 DUB inh: inactive; aDG glyco up: inactive; N-glyco inh: inactive; bovine MsrA act: inactive; MsrA inhibitor: 5.7; Vif imaging: inactive; MsrA inh confirm: inactive

How did Cc1ccccc1Nc1c(N)c(=O)oc2ccccc12 do in these assays?
UCH37 DUB inh: inactive; aDG glyco up: inactive; N-glyco inh: inactive; bovine MsrA act: inactive; MsrA inhibitor: 6.1; MsrA inh confirm: 7.8

Results for Nc1nnc(CC(=O)NN=Cc2ccc(-c3ccccc3)o2)s1 ?
UCH37 DUB inh: inactive

How did O=[N+]([O-])c1cc(/C=N/n2c(-c3cccnc3)n[nH]c2=S)ccc1Cl do in these assays?
aDG glyco up: inactive; N-glyco inh: inactive; bovine MsrA act: inactive; MsrA inhibitor: 11.6; Vif imaging: inactive; MsrA inh confirm: 6.8

How did CCOc1cc(/C=C2/C(=O)ON=C2C)cc(Br)c1O do in these assays?
UCH37 DUB inh: inactive; aDG glyco up: inactive; N-glyco inh: inactive; bovine MsrA act: inactive; MsrA inhibitor: 5.0; MsrA inh confirm: inactive

Results for O=C(c1cc(-c2ccccc2O)on1)N1CCOCC1 ?
UCH37 DUB inh: inactive; aDG glyco up: inactive; N-glyco inh: inactive; bovine MsrA act: inactive; MsrA inhibitor: inactive; Vif imaging: inactive

How did Cc1cccc(C(=O)Nc2cc(Cl)ccc2-n2cncn2)c1[N+](=O)[O-] do in these assays?
UCH37 DUB inh: inactive; aDG glyco up: inactive; N-glyco inh: inactive; bovine MsrA act: inactive; MsrA inhibitor: 7.3; Vif imaging: inactive; MsrA inh confirm: 4.8

What do the screens show for `CC(=O)N1c2ccccc2NC2=C(C(=O)CCC2)C1c1ccc(F)cc1` (configuration not stated)?
UCH37 DUB inh: inactive; aDG glyco up: inactive; N-glyco inh: inactive; bovine MsrA act: inactive; MsrA inhibitor: inactive; Vif imaging: inactive

How did COc1cccc(C=Nn2c(C3CCCCC3)n[nH]c2=S)c1O do in these assays?
UCH37 DUB inh: inactive

Results for O=C(CN1CCN(Cc2ccccc2)CC1)NN=C/C=C\c1ccco1 ?
UCH37 DUB inh: inactive

How did O=S(=O)(O)c1ccc(N2N=C(c3ccccc3)CC2c2ccccc2)cc1 (configuration not stated) do in these assays?
UCH37 DUB inh: inactive; aDG glyco up: inactive; N-glyco inh: inactive; bovine MsrA act: inactive; MsrA inhibitor: 5.8; Vif imaging: inactive; MsrA inh confirm: inactive

How did Cc1[nH]n(-c2ccccc2)c(=O)c1C=Nc1ccc(S(=O)(=O)Nc2nccs2)cc1 do in these assays?
UCH37 DUB inh: inactive; aDG glyco up: inactive; N-glyco inh: inactive; bovine MsrA act: inactive; MsrA inhibitor: 5.7; Vif imaging: inactive; MsrA inh confirm: inactive

Results for C/C(=N\NC(=O)c1ccoc1C)c1ccc(Br)s1 ?
aDG glyco up: inactive; N-glyco inh: inactive; bovine MsrA act: inactive; MsrA inhibitor: inactive; Vif imaging: inactive

What do the screens show for `O=C(NCCN1CCOCC1)/C(=C/c1ccc(Cl)cc1)NC(=O)c1ccccc1`?
UCH37 DUB inh: inactive; aDG glyco up: inactive; N-glyco inh: inactive; bovine MsrA act: inactive; MsrA inhibitor: inactive; Vif imaging: inconclusive

What do the screens show for `COc1ccc(-c2cc(C(F)F)n3ncc(C(=O)n4ccnc4C)c3n2)cc1`?
UCH37 DUB inh: inactive; aDG glyco up: inactive; N-glyco inh: inactive; bovine MsrA act: inactive; MsrA inhibitor: 4.7; Vif imaging: inactive; MsrA inh confirm: 11

What do the screens show for `Nc1ccccc1Nc1ccc([N+](=O)[O-])cc1[N+](=O)[O-]`?
UCH37 DUB inh: inactive; aDG glyco up: inactive; N-glyco inh: inactive; bovine MsrA act: inactive; MsrA inhibitor: 17; Vif imaging: inactive; MsrA inh confirm: 9.4

Results for O=C(CNC(=O)c1ccccc1F)Nc1ccncc1 ?
UCH37 DUB inh: inactive; aDG glyco up: inactive; N-glyco inh: inactive; bovine MsrA act: inactive; MsrA inhibitor: inactive
